Assay: Toxicity liver stage against HepG2, at 10uM
Type: cell-based
Design: test concentration 10 uM, cell line HepG2-A16-CD81EGFP
Conditions: human, HepG2-A16-CD81EGFP cells; read-out: INHIBITION
Procedure, shortened: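 Uninfected HepG2-A16-CD81EGFP cells, 3 × 10^3 per well, 1536-well, plated on prespotted compound at 10 μM final, parasite-free screening media added to match infected plates; puromycin 10 μM positive, DMSO 0.5% negative; run in parallel with 48 h PbLuc assay at 37 °C, 5% CO2; viability by CellTiter-Glo luminescence, normalized to controls.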

| Structure (SMILES) | cytotoxicity at 10 µM [%] |
| --- | --- |
| Cn1cc(CN2CCOC[C@H]2c2nc(C(C)(C)C)co2)c2ccccc21 | 1.21 |
| O=C(N[C@@H]1CNCCC[C@H]1O)c1ccc(OCc2ccccc2)cc1 | -3.39 |
| COc1ccc(CNc2c(C)cnc3c2c(=O)n(C)c(=O)n3C)cc1 | 2.9 |
| CCc1nnc2ccc(N3CCN(S(=O)(=O)c4ccc(C)s4)CC3)nn12 | 1.5 |
| Cc1ccc(-n2nnc(C(=O)NCC3CCCCC3)n2)cc1 | -3.5 |
| CCOCc1cncc2c1CCN(C(=O)c1cccc(C#N)c1)C2 | 3.55 |
| COCCN1C(=O)CO[C@@H]2CN(S(=O)(=O)c3ccccc3)C[C@H]21 | 0.975 |
| C[C@H]1C[C@@H]2CCN(C(=O)c3ccncc3)C[C@H]2O1 | -1.02 |
| Cn1cc(CN2CC[C@H]3OCC[C@@H](C(=O)NC4CCCC4)[C@@H]3C2)cn1 | 0.835 |
| CN1CCc2c(C#N)c(NCc3ccncc3)n3cnnc3c2C1 | 10.8 |
| COc1ccccc1OCC(=O)n1nc(C)c(C)c1C | -5.01 |
| Cc1cs/c(=N\C(=O)Cn2nc(N3CCSCC3)ccc2=O)[nH]1 | 2.33 |
| Cc1nc(N2CCOCC2)nc2c1CN(C(=O)Cc1ccccn1)CC2 | -7.61 |
| CCn1cc(CN(C)S(=O)(=O)c2ccc(C)c(C)c2)cn1 | 9.65 |
| COc1ccccc1Cc1cc(O)nc(NC(C)CN(C)C)n1 (stereo unspecified) | 2.32 |
| Cc1ccccc1OCCCNC(=O)C1(C)CC(=O)N2C=CC=CC2=N1 (stereo unspecified) | -4.96 |
| Cc1nn(C)cc1C(=O)N1CCC(C(=O)c2nc3ccccc3s2)CC1 | 8.12 |
| CC(=O)N1CCCC(c2nc(N(C)C)ncc2-c2ccccc2)C1 (stereo unspecified) | 14.7 |
| CCS(=O)(=O)N1C[C@@H](O)[C@H](N2CCc3ccccc3C2)C1 | -3.63 |
| Cc1cc(C)nc(C2CCN(C(=O)CCn3ncc4ccccc43)C2)n1 (stereo unspecified) | -17.3 |
| Cc1ccccc1CC(=O)N[C@@H]1CCC[C@@H](N2CCNC(=O)C2)[C@@H]1O | -24.5 |
| Cc1ccnn1CCC(=O)N1C[C@@H](O)[C@H](Oc2cccc(F)c2)C1 | -15.8 |
| COc1ccccc1-c1nccnc1C1CCN(C(C)=O)CC1 | -1.69 |

| Structure (SMILES) | cytotoxicity at 10 µM [%] |
| --- | --- |
| CCC(=O)N1CCCC(c2ncc3c(n2)CCN(C)C3)C1 (stereo unspecified) | -8.77 |
| CN1CCCCC12Cc1ccccc1CN(C(=O)c1ccccc1)C2 (stereo unspecified) | 7.44 |
| CC(C)C(NC(=O)N1CCS(=O)(=O)CC1)c1ccccc1Cl (stereo unspecified) | 13.3 |
| COCCC(C)NS(=O)(=O)c1ccc(C)c(N(C)C)c1 (stereo unspecified) | -0.2 |
| CC1CS(=O)(=O)CCN1CCCc1ccc(C(F)(F)F)cc1 (stereo unspecified) | 0.715 |
| CCc1nnc(CSc2ccccn2)o1 | -2.98 |
| Cc1ccc(S(=O)(=O)N(C)Cc2nccs2)cc1N(C)C | -9.78 |
| O=c1cc(CN(Cc2ccco2)C2CC2)nc2ccc(Br)cn12 | 9.48 |
| CN(CC(N)=O)C(=O)CCCn1ccc2cc(Cl)ccc21 | -2.13 |
| COc1ccnc(N2CCCN(Cc3ncc(C(C)C)o3)CC2)n1 | 1.74 |
| O=S(=O)(CC1CCCCO1)Nc1cnn(CC(F)F)c1 (stereo unspecified) | -3.09 |
| Cc1cc(CN(C)C(=O)NCc2ccnc(N(C)C)c2)no1 | 5.85 |
| Cc1cc(CN(C)C(=O)C2CCCN(C(N)=O)C2)no1 (stereo unspecified) | 11.6 |
| COc1cc2c(cc1OC)S(=O)(=O)N(Cc1ccccc1)C2=O | 8.2 |
| CN(C)c1cccc(C2CCCN2S(N)(=O)=O)c1 (stereo unspecified) | -5.44 |
| CC(CNC(=O)c1cnccn1)Oc1cccc(Br)c1 (stereo unspecified) | 1.25 |
| Cc1cc(C)n(-c2ccc(C(=O)N3CCCC3c3cnn(C)c3)cc2)n1 (stereo unspecified) | -7.41 |
| CCN(CC)S(=O)(=O)N(Cc1cccc(C)c1)Cc1ccccn1 | -4.88 |
| O=C(Cc1ccon1)NC1CCCN(c2ccccc2F)C1=O (stereo unspecified) | -2.03 |
| N#Cc1cccnc1N1CCCN(CC(=O)N2CCNC(=O)C2)CC1 | 4.07 |
| COc1cccc(S(=O)(=O)Cc2cc(C)on2)c1 | 4.03 |
| O=C(CN1CCc2ccccc21)Nc1ccc(OC(F)F)cc1 | 16.8 |
| COc1cccc(CNC(=O)c2nc3c(s2)CCN(C(C)=O)CC3)c1 | -77.4 |

| Structure (SMILES) | cytotoxicity at 10 µM [%] |
| --- | --- |
| O=C(c1cnccn1)N1CCc2onc(Cn3cccn3)c2C1 | -0.25 |
| O=C(NCCO)c1ccn(-c2ccc3ccccn23)n1 | -8.21 |
| O=C1CCC2(CCOC2)CN1Cc1nncn1CCc1ccccc1 (stereo unspecified) | -0.506 |
| CCCn1cnnc1CNC1CCCC1 | -2.27 |
| Cc1cc(C)nc(N2CCCC(Cn3cc(CN(C)C)nn3)C2)n1 (stereo unspecified) | -5.43 |
| CCC(OC)C(=O)N1CCC2(CC1)c1nc[nH]c1CCN2S(C)(=O)=O (stereo unspecified) | -6.6 |
| Cc1ccsc1C(=O)NCc1cccnc1N(C)CCc1ccccn1 | -0.678 |
| COc1ncccc1C1CC(=O)Nc2cc(NS(C)(=O)=O)ccc21 (stereo unspecified) | -8.1 |
| O=C(c1cnn[nH]1)N(Cc1ccncc1)CC1CCCO1 (stereo unspecified) | 2.86 |
| Cc1ccc(F)cc1CC(=O)N1CC[C@@]2(O)CCNC[C@H]2C1 | 2.38 |
| O=C(O)CSc1nnc(-c2ccn[nH]2)n1-c1cccc(C(F)(F)F)c1 | 0.34 |
| c1ccc(COCCN2CCc3[nH]cnc3C2c2ccoc2)cc1 (stereo unspecified) | 6.62 |
| Cc1[nH]ccc1C(=O)N[C@H]1CN(CCO)C[C@@H]1C1CC1 | 3.07 |
| CN(CC1CCOCC1)C(C(=O)O)c1cccc(F)c1F (stereo unspecified) | 6.89 |
| Cc1cc(CN2CCC(c3nccn3C(C)C)CC2)ccc1F | 5.22 |
| O=C(Cc1n[nH]c(-c2cncc(Br)c2)n1)NCc1cccnc1 | 2.74 |
| CCN1CCN(S(=O)(=O)c2ccc(Cc3cc(C)n[nH]c3=O)cc2)CC1 | -8.25 |
| O=C(O)CSc1nnc(-c2cn[nH]c2)n1-c1ccccc1Cl | -3.54 |
| CCC(=O)NC(C)c1ccccc1C (stereo unspecified) | 0.245 |
| Cn1cccc1C(=O)N1CCC2(CCCN(CC3CC3)C2=O)C1 (stereo unspecified) | -0.445 |
| CCOC(=O)N1CCC(NC(=O)c2cccc(C3CCCNC3)c2)CC1 (stereo unspecified) | 1.34 |
| O=C(c1ccc2c(c1)CCC2)N1C[C@@H](CN2CCOCC2)[C@@H](CO)C1 | 20.7 |
| CCCN1CCCn2nc(CNS(=O)(=O)c3ccc(C)cc3)cc2C1 | 1.6 |

| Structure (SMILES) | cytotoxicity at 10 µM [%] |
| --- | --- |
| Cc1cc(C)c2nc(CN3CCOC(CCO)C3)cc(O)c2c1 (stereo unspecified) | -9.26 |
| CCN(c1ccc(C(=O)N2CCCC(C)C2)cc1)S(=O)(=O)CC (stereo unspecified) | -8.6 |
| NC(=O)C1CCN(C(=O)CCn2ccc3cc(Br)ccc32)CC1 | -6.44 |
| CC1CN(Cc2cnn(C)c2)CCN1c1ccc2nncn2n1 (stereo unspecified) | 2.69 |
| CC(C)OCCCNC(=O)CS(=O)(=O)Cc1ccc(Cl)cc1 | -2.87 |
| Cc1csc(CNC(=O)NC(C)c2ccc3c(c2)CCC(=O)N3)n1 (stereo unspecified) | 4.17 |
| O=C(c1cccn1Cc1cccs1)N1CCSCC1 | 4.14 |
| Cc1nc(C(C)(C)C)sc1C(=O)NCCNc1ncccn1 | -4.83 |
| CCn1cc(NC(=O)C2CCN(CC(=O)NC(C)(C)CC)CC2)cn1 | -1.01 |
| CCc1nc(CN2CCN(C(=O)c3csnn3)CC2)cs1 | -9.04 |
| O=C(NCCOc1ccccc1)Nc1cc(C(F)(F)F)c[nH]c1=O | -11.9 |
| COc1ncccc1CNC(=O)NC1CCCOc2ccccc21 (stereo unspecified) | -6.14 |
| O=C(c1ccon1)N1CCCC(n2cncn2)C1 (stereo unspecified) | -8.51 |
| CC(O)CN1CCN(C(=O)c2ccc(CN(C)C)cc2)CC1 (stereo unspecified) | -8.09 |
| Cc1nn(C)c(Cl)c1C1CCCN1C(=O)c1csnn1 (stereo unspecified) | -0.121 |
| c1ccc(-n2ccc(CN3CCCC3Cn3cncn3)n2)cc1 (stereo unspecified) | 0.665 |
| Cc1ccc(CNC(=O)N2CCCC(NS(C)(=O)=O)C2)cc1 (stereo unspecified) | 2.73 |
| Cc1n[nH]c(=O)c2c(NC(=O)CN3CCOCC3)oc(C)c12 | -7.95 |
| CC(CNc1cncc(-n2cccn2)n1)N(C)c1ccccc1 (stereo unspecified) | -4.48 |
| NC(=O)CN1CCCN(C(=O)Cc2ccc3c(c2)OCO3)CC1 | 2.96 |
| CC(C)c1nc(C2CCCN2CC(=O)Nc2nncs2)no1 (stereo unspecified) | -3.13 |
| CC(Cn1cccn1)NCc1csc(-c2ccccc2F)n1 (stereo unspecified) | -7.71 |
| COCCOc1cccc(C(=O)N2CCCC(n3cccn3)C2)c1 (stereo unspecified) | -7.81 |

| Structure (SMILES) | cytotoxicity at 10 µM [%] |
| --- | --- |
| O=C(NCCO)c1sc2ncccc2c1C1CNCCO1 (stereo unspecified) | 11.2 |
| COc1ccccc1Cc1cncc(N2CC(C(=O)O)C2)n1 | 2.71 |
| C=C(C)CN1CCN(Cc2cnc(-c3ccccc3C)nc2)CC1 | -33.6 |
| Cc1ccc(CN(CCCN(C)C)Cc2cnc(C)n2C)o1 | 9.96 |
| Cc1nnc(N2CCCC3(CN(Cc4ccncc4)CCO3)C2)o1 (stereo unspecified) | -13.5 |
| CC(C)n1c(C(=O)N2CCCC2)nc2c1CCN(C)C2 | 15.3 |
| CN(Cc1cn2c(n1)CN(C1CCOC1)CC2)Cc1ccco1 (stereo unspecified) | -2.15 |
| COCCN1CC[C@H](OC)[C@@H]1Cc1ccccc1 | -0.675 |
| CC(=O)N1CCC12CCN(Cc1ccco1)CC2 | 1.17 |
| O=C(C1CCOCC1)N1CCO[C@H]2[C@H](Oc3cccnc3)CC[C@@H]21 | 2.03 |
| O=C(NCc1cncc2c1CCN(Cc1cccs1)C2)C1CC1 | 2.13 |
| Cc1nnc([C@]23COC[C@H]2CN(Cc2nccs2)C3)o1 | 0.872 |
| CCn1ncc2c1C(COC)CN(S(=O)(=O)N(C)C)C2 (stereo unspecified) | 12.5 |
| O=C1CC(c2cccnc2)C2(CCN(S(=O)(=O)C3CC3)CC2)N1 (stereo unspecified) | -2.29 |
| CN(C)S(=O)(=O)N1CC[C@]2(C[C@@H](Oc3ncccc3F)CO2)C1 | -67 |
| O=C(c1cnccn1)N1CCCC2(CCN(c3ncccn3)C2)C1 (stereo unspecified) | 5.61 |
| O=C(CC1CC1)NCc1cn2c(n1)CN(CC1CC1)CC2 | 4.17 |
| Cc1nc(CN2CCO[C@@H]3CN(C(=O)CC4CC4)C[C@@H]3C2)cs1 | 5.04 |
| O=C(NCC1CCCCC1)N1C[C@@H]2C[C@@H]1CN2 | -7.78 |

From ChEMBL document CHEMBL4513216, “Probing the Open Global Health Chemical Diversity Library for Multistage-Active Starting Points for Next-Generation Antimalarials” (ACS Infect Dis, 2020)
